Source: ChEMBL document CHEMBL3804820, “2-hydroxyisoquinoline-1,3(2H,4H)-diones (HIDs) as human immunodeficiency virus type 1 integrase inhibitors: Influence of the alkylcarboxamide substitution of position 4” (Eur J Med Chem, 2016)
Converted amounts (≈) assume the structure as drawn. The source made the active and inactive calls. The calls are words filed in the database; no cut-off is given here.

Columns and labels:
[1] = system: MDCK-II; test: Inhibition of human P-gp expressed in MDCK2-MDR1 cells assessed as reduction in calcien-AM efflux at 30 uM incubated for 20 mins by fluorimetry relative to control; assay type: cell-based
Method in brief: (§1)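 P-gp efflux inhibition in MDR1-MDCKII cells with calcein AM substrate, tested up to 100.0 µM. Read as percentage inhibition of control.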

[2] = Inhibition of recombinant HIV1 reverse transcriptase RNase H activity using calf thymus ssDNA-[3H]-RNA as template/primer incubated for 10 mins; design: species or system Human immunodeficiency virus 1
Method in brief: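 Recombinant HIV-1 RT (4.5 pmol) preincubated with compound 10 min at 37 °C. Then reacted 10 min at 37 °C with [3H]-RNA/calf thymus DNA hybrid (20,000 cpm) in 50 mM Tris-HCl pH 8.0, 10 mM DTT, 6 mM MgCl2, 80 mM KCl. Stopped with cold TCA/pyrophosphate; released radioactivity taken by subtraction from undigested control.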

[3] = system: MDCK-II; test: Inhibition of human P-gp expressed in MDCK2-MDR1 cells assessed as reduction in calcien-AM efflux at 100 uM incubated for 20 mins by fluorimetry relative to control; assay type: cell-based; method in brief: as §1
[4] = system: Human immunodeficiency virus 1; test: Selectivity ratio of EC50 for raltegravir resistant HIV1 harboring integrase Q148H mutant infected in human MT4 cells to EC50 for wild type HIV1 3B infected in human MT4 cells; assay type: functional
Method in brief: (§2)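 MT-4/MTT cytopathic-effect assay in human MT-4 lymphocytes. Cells were infected with 100–300 CCID50 of each virus stock in the presence of 5-fold serial drug dilutions. The HIV-1 IIIB wild-type stock was titrated on MT-4 cells. Viability was read spectrophotometrically as formazan from MTT reduction. EC50 is the concentration giving 50% protection against CPE for each strain. Fold-change is mutant-strain EC50 relative to wild-type EC50.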

[5] = molecular target: CYP3A4 (Homo sapiens, UniProt P08684); test: Inhibition of human recombinant CYP3A4 using BFC as substrate at 10 uM incubated for 30 mins by fluorimetry relative to control; assay type: ADME; settings: recombinant CYP3A4, probe BFC
Chain of CYP3A4 (P08684 whole entry, canonical isoform): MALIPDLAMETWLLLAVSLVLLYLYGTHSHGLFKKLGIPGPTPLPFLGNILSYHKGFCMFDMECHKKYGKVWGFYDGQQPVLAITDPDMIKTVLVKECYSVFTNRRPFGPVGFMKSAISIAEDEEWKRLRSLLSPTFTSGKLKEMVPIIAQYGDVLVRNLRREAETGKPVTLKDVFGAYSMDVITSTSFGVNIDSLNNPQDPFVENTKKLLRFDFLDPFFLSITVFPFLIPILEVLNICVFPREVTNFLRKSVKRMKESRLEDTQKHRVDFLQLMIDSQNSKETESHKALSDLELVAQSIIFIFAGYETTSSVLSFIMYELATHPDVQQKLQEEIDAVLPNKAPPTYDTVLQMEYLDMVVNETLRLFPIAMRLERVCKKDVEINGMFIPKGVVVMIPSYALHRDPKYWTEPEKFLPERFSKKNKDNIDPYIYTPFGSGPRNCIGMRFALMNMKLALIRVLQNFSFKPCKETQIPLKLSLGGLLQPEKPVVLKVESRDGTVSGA
Method in brief: (§3)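 Recombinant CYP isoforms, each with its fluorogenic substrate: CYP1A2 and CYP2C19 with CEC, CYP2C9 and CYP2D6 with MFC, CYP3A4 with BFC. Read as percentage inhibition of control, standard contract assays.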

[6] = Cytotoxicity against human HepG2 cells assessed as reduction in cell number at 1 uM after 72 hrs by fluorescent image analysis relative to untreated control; assay type: cell-based; settings: read-out: INH
Method in brief: (§4)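 Contract in vitro cytotoxicity panel covering cell number, intracellular free calcium, nuclear size, membrane permeability and mitochondrial membrane potential. Compounds tested at 1.0, 30.0 and 100.0 µM; values are percentage change versus untreated control, and IC50 where derived.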

[7] = system: HepG2; test: Cytotoxicity against human HepG2 cells assessed as increase in membrane permeability at 1 uM after 72 hrs by fluorescent image analysis relative to untreated control; assay type: cell-based; settings: hepg2, 72 h
[8] = Partition coefficient , log D of the compound in n-octanol/PBS at pH 7.4; assay type: physicochemical
Method in brief: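 Log D measured by n-octanol/PBS partition at pH 7.4, in a standard contract assay.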

[9] = Therapeutic index, ratio of CC50 for human MT4 cells to EC50 for HIV1 3B infected in human MT4 cells; assay type: cell-based; settings: read-out: Ratio CC50/EC50
Method in brief: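 Ratio of CC50 to EC50. Both were determined in parallel by MTT in MT-4 cells, with the EC50 measured against HIV-1 IIIB cytopathic effect.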

[10] = Plasma protein binding in human assessed as drug recovery at 10 uM incubated for 4 hrs by equilibrium dialysis method; assay type: ADME, cell-free; settings: read-out: Drug recovery
Method in brief: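 Human plasma protein binding, given as percent bound and percent recovery, in a standard contract assay.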

[11] = system: HepG2; test: Cytotoxicity against human HepG2 cells assessed as increase in intracellular free calcium level at 100 uM after 72 hrs by fluorescent image analysis relative to untreated control; assay type: cell-based; settings: hepg2, 72 h; method in brief: as §4
[12] = system: HepG2; test: Cytotoxicity against human HepG2 cells assessed as increase in membrane permeability at 100 uM after 72 hrs by fluorescent image analysis relative to untreated control; assay type: cell-based; settings: hepg2, 72 h
[13] = system: Human immunodeficiency virus 1; test: Antiviral activity against HIV1 3B infected in human MT4 cells at 50 to 100 times antiviral EC50 added 1 to 25 hrs post infection assessed as time required for loss of inhibition of viral replication measured at 30 hrs post infection by p24 ELISA method; assay type: functional
[14] = system: Human immunodeficiency virus 1; test: Selectivity ratio of EC50 for raltegravir resistant HIV1 harboring integrase N155H mutant infected in human MT4 cells to EC50 for wild type HIV1 3B infected in human MT4 cells; assay type: functional; method in brief: as §2
[15] = molecular target: CYP2C19 (Homo sapiens, UniProt P33261); test: Inhibition of human recombinant CYP2C19 using CEC as substrate at 10 uM incubated for 50 mins by fluorimetry relative to control; assay type: ADME; settings: recombinant CYP2C19, probe CEC; method in brief: as §3
Chain of CYP2C19 (P33261 whole entry): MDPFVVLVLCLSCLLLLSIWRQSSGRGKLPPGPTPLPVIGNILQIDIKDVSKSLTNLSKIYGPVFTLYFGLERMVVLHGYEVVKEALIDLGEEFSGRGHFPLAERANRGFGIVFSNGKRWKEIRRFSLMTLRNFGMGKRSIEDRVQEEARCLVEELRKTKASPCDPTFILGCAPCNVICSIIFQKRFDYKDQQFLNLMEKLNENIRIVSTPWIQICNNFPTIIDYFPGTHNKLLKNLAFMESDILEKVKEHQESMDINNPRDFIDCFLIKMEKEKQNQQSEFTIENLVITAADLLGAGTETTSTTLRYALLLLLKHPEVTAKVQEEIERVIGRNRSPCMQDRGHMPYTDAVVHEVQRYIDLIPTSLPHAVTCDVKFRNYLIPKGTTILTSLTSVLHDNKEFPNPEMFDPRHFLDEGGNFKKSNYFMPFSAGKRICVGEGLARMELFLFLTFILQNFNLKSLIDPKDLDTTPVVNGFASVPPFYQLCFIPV

[16] = Cytotoxicity against human HepG2 cells assessed as reduction in cell number at 100 uM after 72 hrs by fluorescent image analysis relative to untreated control; assay type: cell-based; settings: read-out: INH; method in brief: as §4
[17] = system: HepG2; test: Cytotoxicity against human HepG2 cells assessed as increase in membrane permeability at 30 uM after 72 hrs by fluorescent image analysis relative to untreated control; assay type: cell-based; settings: hepg2, 72 h
[18] = Cytotoxicity against human HepG2 cells assessed as reduction in nuclear size at 30 uM after 72 hrs by fluorescent image analysis relative to untreated control; assay type: cell-based; settings: read-out: INH; method in brief: as §4
[19] = Cytotoxicity against human HepG2 cells assessed as reduction in nuclear size at 1 uM after 72 hrs by fluorescent image analysis relative to untreated control; assay type: cell-based; settings: read-out: INH; method in brief: as §4
[20] = Cytotoxicity against human HepG2 cells assessed as reduction in mitochondrial membrane potential at 1 uM after 72 hrs by fluorescent image analysis relative to untreated control; assay type: cell-based; settings: read-out: INH; method in brief: as §4
[21] = Aqueous solubility in PBS at pH 7.4; assay type: physicochemical
Method in brief: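 Aqueous solubility measured in PBS, pH 7.4, in a standard contract assay.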

[22] = molecular target: T1, hERG (KCNH2) (Homo sapiens, UniProt Q12809); test: in vitro; settings: CHO-K1 cells expressing human ERG
T1 sequence (Q12809 whole entry): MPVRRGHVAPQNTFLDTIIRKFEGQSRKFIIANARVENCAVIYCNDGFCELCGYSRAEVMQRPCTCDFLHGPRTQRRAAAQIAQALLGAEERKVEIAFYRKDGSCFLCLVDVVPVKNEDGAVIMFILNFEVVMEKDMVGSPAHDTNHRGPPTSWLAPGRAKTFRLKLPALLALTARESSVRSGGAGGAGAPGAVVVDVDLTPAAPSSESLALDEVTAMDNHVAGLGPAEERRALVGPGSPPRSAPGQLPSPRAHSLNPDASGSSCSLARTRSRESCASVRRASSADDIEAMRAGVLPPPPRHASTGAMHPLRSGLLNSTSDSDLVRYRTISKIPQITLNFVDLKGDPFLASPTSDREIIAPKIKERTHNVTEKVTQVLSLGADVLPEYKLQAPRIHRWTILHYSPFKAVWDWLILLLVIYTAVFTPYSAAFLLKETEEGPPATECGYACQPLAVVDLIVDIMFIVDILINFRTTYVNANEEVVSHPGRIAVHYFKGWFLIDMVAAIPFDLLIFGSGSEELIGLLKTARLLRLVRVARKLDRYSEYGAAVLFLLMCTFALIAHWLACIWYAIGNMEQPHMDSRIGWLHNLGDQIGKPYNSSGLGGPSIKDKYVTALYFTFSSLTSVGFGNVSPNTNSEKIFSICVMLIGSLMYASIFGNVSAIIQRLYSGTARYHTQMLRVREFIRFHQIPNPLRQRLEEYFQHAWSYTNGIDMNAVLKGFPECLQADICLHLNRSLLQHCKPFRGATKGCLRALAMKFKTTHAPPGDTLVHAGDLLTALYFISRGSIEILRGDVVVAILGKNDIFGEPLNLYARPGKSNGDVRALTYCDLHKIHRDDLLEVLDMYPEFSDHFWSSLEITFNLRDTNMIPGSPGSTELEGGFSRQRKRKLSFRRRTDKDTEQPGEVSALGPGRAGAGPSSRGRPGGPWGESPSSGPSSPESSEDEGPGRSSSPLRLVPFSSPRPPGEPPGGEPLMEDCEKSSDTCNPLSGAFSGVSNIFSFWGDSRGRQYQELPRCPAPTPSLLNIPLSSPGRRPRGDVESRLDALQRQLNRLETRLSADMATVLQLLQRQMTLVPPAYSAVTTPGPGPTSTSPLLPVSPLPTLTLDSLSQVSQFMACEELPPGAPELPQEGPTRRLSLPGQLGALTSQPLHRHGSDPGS

[23] = Cytotoxicity against human HepG2 cells assessed as reduction in mitochondrial membrane potential at 100 uM after 72 hrs by fluorescent image analysis relative to untreated control; assay type: cell-based; settings: read-out: INH; method in brief: as §4
[24] = system: Human immunodeficiency virus 1; test: Antiviral activity against HIV1 3B infected in human MT4 cells assessed as reduction in virus-induced cytopathic effect by MTT assay; assay type: functional, organism-based; settings: Human immunodeficiency virus 1, 3B
Method in brief: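 MT-4 cells infected with 100-300 CCID50 of HIV-1 IIIB, in the presence of 5-fold serial dilutions of compound. Cytopathic effect read by MTT reduction to formazan, measured spectrophotometrically. EC50 is the concentration giving 50% protection against virus-induced CPE.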

[25] = molecular target: T1, hERG (KCNH2); test: in vitro; settings: CHO-K1 cells expressing human ERG; remark: listed apart in the source
[26] = molecular target: Human immunodeficiency virus type 1 integrase (Human immunodeficiency virus 1, UniProt Q7ZJM1); test: Inhibition of HIV1 integrase 3'-processing activity using 5'-ACTGCTAGAGATTTTCCACACTGACTAAAAGGGTC-[biotin]3' as substrate incubated for 1 hr by ELISA
Chain of Human immunodeficiency virus type 1 integrase (Q7ZJM1 whole entry): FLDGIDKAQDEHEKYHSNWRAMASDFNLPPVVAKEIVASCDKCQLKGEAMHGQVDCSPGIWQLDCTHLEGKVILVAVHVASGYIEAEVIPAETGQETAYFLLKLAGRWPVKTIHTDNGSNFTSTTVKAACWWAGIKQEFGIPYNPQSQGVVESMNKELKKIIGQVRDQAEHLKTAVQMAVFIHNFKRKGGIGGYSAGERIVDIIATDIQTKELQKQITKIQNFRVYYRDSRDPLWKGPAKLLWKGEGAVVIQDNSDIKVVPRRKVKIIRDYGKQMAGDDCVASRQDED

Work on `CCCCCCNC(=O)C1C(=O)N(O)C(=O)c2ccccc21` (stereo unspecified) yielded an inhibition [1] of 2%, an IC50 [2] of 5.35 µM and an inhibition [3] of 5.3%. For the same compound, the “Ratio EC50” value [4] was 1, the inhibition at 0.5 h, 10 µM [5] was 42% and the cytotoxicity at 72 h, 1 µM [6] was -10%. For the same compound, the Activity [7] was 0.1%, the logD [8] was 1.26 and the selectivity ratio [9] was 21.2. For the same compound, the recovery at 4 h, 10 µM [10] was 93.2%, the Activity [11] was 32.3% and the Activity [12] was 23.6%. For the same compound, the Activity [13] was “Active”, the “Ratio EC50” value [14] was 1 and the inhibition at 50 min, 10 µM [15] was 9.3%. For the same compound, the cytotoxicity at 72 h, 100 µM [16] was 25.3%, the Activity [17] was 7% and the cytotoxicity at 72 h, 30 µM [18] was 12.1%. For the same compound, the cytotoxicity at 72 h, 1 µM [19] was -7%, the cytotoxicity at 72 h, 1 µM [20] was 5.7% and the solubility [21] was 160 µM (≈ 48.8 µg/mL). For the same compound, the inhibition at 5 min, 1 µM [22] was 12.2%, the cytotoxicity at 72 h, 100 µM [23] was 33.9% and the EC50 [24] was 2.7 µM. The inhibition at 5 min, 10 µM [25] was 19.4% and the IC50 [26] was 0.51 µM.
